# ChEMBL document CHEMBL1150247, “Structural determinants for affinity enhancement of a dual antagonist peptide entry inhibitor of human immunodeficiency virus type-1” (J Med Chem, 2008)
# Activity calls are given as the source filed them. No cut-off for these calls is given here.
# Experiments:
# [1] = test system: Human immunodeficiency virus 1; assay: Antiviral activity against HIV1 BaL in CCR5 expressing P4 cells after 2 hrs; assay type: functional, organism-based; settings: Human immunodeficiency virus 1, BaL, P4, 2 h
# Method in brief: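 P4-CCR5 cells (DMEM, 10% FBS, puromycin) seeded 1.2×10^4/well ~18 h ahead; exposed 2 h to HIV-1 BaL plus peptide, washed, cultured 46 more h; infection read by β-galactosidase reporter assay. Infectivity relative to mock-treated infected cells; IC50 from sigmoidal dose-response fit; two independent experiments combined.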
# [2] = Binding affinity to HIV1 YU2 gp120 by isothermal titration calorimetric method; parameters: species or system Human immunodeficiency virus 1
# [3] = Inhibition of HIV1 YU2 gp120 binding to immobilized CD4 by surface plasmon resonance method; parameters: species or system Human immunodeficiency virus 1
# [4] = Inhibition of HIV1 YU2 gp120 binding to immobilized CD4 induced 17b monoclonal antibody by surface plasmon resonance method; parameters: species or system Human immunodeficiency virus 1
# [5] = Binding affinity to immobilized HIV1 YU2 gp120 by surface plasmon resonance method; parameters: species or system Human immunodeficiency virus 1
# Method in brief: (§1)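 YU2 gp120 (Drosophila S2-expressed, F105-affinity purified) amine-coupled to CM5 chip (~4000 RU); peptides in PBS injected at 15 μL/min, 5 min association, 5 min dissociation. Buffer and anti-IL5Rα 2B6R control-surface responses subtracted; kinetic constants fitted in BIAevaluation.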
# [6] = Inhibition of HIV1 YU2 gp120 binding to immobilized CD4 binding site specific F105 monoclonal antibody by surface plasmon resonance method; parameters: species or system Human immunodeficiency virus 1
# [7] = Inhibition of HIV1 YU2 gp120 binding to immobilized CD4 binding site specific immunoglobulin G b12 monoclonal antibody by surface plasmon resonance method; parameters: species or system Human immunodeficiency virus 1
# [8] = Inhibition of HIV1 YU2 gp120 binding to immobilized CD4 binding site specific b6 monoclonal antibody by surface plasmon resonance method; parameters: species or system Human immunodeficiency virus 1
# [9] = Cytotoxicity against CCR5 expressing human P4 cells after 2 hrs by MTT assay; assay type: cell-based; settings: p4, 2 h
# Method in brief: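 P4-CCR5 cells seeded 4×10^4/well ~18 h ahead, exposed 2 h to varying peptide concentrations, washed, then viability by MTT; triplicate in two independent assays.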
# [10] = test system: Human immunodeficiency virus 1; assay: Binding affinity to immobilized HIV1 YU2 gp120 upto 1 mM by surface plasmon resonance method; method in brief: as §1
IC50 [1],Kd [2],IC50 [3],IC50 [4],Kd [5],IC50 [6],IC50 [7],IC50 [8],Activity [10],Compound,Activity [9]
48000 nM,2600 nM,5400 nM,7200 nM,5000 nM,6400 nM,8800 nM,10000 nM,–,CC[C@H](C)[C@H](NC(=O)[C@@H](N)CCCNC(=N)N)C(=O)N[C@@H](CC(N)=O)C(=O)N[C@@H](CC(N)=O)C(=O)N[C@H](C(=O)N1CCC[C@H]1C(=O)N[C@@H](Cc1c[nH]c2ccccc12)C(=O)N[C@@H](CO)C(=O)N[C@@H](CCC(=O)O)C(=O)N[C@@H](C)C(=O)N[C@@H](CCSC)C(=O)N[C@@H](CCSC)C(=O)O)[C@@H](C)CC [RINNIPWSEAMM],Non-toxic
1400 nM,33 nM,154 nM,172 nM,23 nM,109 nM,162 nM,106 nM,–,CC[C@H](C)[C@H](NC(=O)[C@@H](N)CCCNC(=N)N)C(=O)N[C@@H](CC(N)=O)C(=O)N[C@@H](CC(N)=O)C(=O)N[C@H](C(=O)N1C[C@@H](n2cc(-c3ccccc3)nn2)C[C@H]1C(=O)N[C@@H](Cc1c[nH]c2ccccc12)C(=O)N[C@@H](CO)C(=O)N[C@@H](CCC(=O)O)C(=O)N[C@@H](C)C(=O)N[C@@H](CCSC)C(=O)N[C@@H](CCSC)C(=O)O)[C@@H](C)CC,Non-toxic
–,–,–,–,–,–,–,–,inactive,CC[C@H](C)[C@H](NC(=O)[C@@H](N)CCCNC(=N)N)C(=O)N[C@@H](CC(N)=O)C(=O)N[C@@H](CC(N)=O)C(=O)N[C@H](C(=O)N1C[C@@H](n2cc(C3(N)CCCCC3)nn2)C[C@H]1C(=O)N[C@@H](Cc1c[nH]c2ccccc12)C(=O)N[C@@H](CO)C(=O)N[C@@H](CCC(=O)O)C(=O)N[C@@H](C)C(=O)N[C@@H](CCSC)C(=O)N[C@@H](CCSC)C(=O)O)[C@@H](C)CC,–
